In ChEMBL document CHEMBL1145966, “Orally active analogues of the dopaminergic prodrug 6-(N,N-di-n-propylamino)-3,4,5,6,7,8-hexahydro-2H-naphthalen-1-one: synthesis and pharmacological activity” (J Med Chem, 2003):

Assays:
[1] = biological target: D(1A) dopamine receptor (Bos taurus, UniProt Q95136); assay: Binding affinity of compound for Dopamine receptor D1 using [3H]-SCH- 23390
Procedure, shortened: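 Rat striatal membranes; inhibition of 0.20 nM [3H]SCH23390 binding at D1 sites, following Hyttel et al. Ki in nM, n = 3, SEM < 10%.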

[2] = biological target: D(2) dopamine receptor (Bos taurus, UniProt P20288); assay: Binding affinity of compound for Dopamine receptor D2 using [3H]N-0437
[3] = tested on: Rattus norvegicus; assay: Total full contralateral turn in rat was observed at a dose of 1.0 mg kg-1 administered perorally; type: functional; conditions: route oral
[4] = tested on: Rattus norvegicus; assay: Total full contralateral turn in rat was observed at a dose of 0.3 mg kg-1 administered perorally; type: functional; conditions: route oral
[5] = tested on: Rattus norvegicus; assay: Total full contralateral turn in rat was observed at a dose of 0.1 mg kg-1 administered perorally; type: functional; conditions: route oral

Chain of D(1A) dopamine receptor (Q95136 whole entry): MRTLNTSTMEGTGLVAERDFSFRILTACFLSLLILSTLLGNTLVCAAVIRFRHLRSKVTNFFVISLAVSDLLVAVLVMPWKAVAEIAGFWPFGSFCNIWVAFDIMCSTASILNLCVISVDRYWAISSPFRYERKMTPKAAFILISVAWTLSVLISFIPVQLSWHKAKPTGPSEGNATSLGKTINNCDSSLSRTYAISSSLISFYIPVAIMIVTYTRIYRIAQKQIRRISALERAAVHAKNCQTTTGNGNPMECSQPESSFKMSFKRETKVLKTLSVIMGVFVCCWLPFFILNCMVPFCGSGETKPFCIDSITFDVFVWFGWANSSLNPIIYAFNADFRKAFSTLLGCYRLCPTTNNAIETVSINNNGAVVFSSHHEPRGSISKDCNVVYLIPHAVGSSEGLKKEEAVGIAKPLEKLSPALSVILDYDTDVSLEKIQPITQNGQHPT
Chain of D(2) dopamine receptor (P20288 whole entry): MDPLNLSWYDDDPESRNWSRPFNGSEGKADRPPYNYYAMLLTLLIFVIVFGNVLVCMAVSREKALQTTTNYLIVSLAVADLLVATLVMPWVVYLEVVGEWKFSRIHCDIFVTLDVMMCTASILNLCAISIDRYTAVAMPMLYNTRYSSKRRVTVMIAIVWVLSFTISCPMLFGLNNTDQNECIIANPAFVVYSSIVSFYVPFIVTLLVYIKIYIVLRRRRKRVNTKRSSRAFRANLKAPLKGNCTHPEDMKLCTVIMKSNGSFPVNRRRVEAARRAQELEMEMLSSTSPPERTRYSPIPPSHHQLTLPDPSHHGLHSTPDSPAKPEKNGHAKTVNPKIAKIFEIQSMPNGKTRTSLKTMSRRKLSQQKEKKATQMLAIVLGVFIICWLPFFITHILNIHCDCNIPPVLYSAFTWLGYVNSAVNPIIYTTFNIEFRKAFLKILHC

| SMILES | Ki [1] [nM] | Ki [2] [nM] | Total turns [3] | Total turns [4] | Total turns [5] |
| --- | --- | --- | --- | --- | --- |
| CCCN(CCC)[C@@H]1Cc2cccc(O)c2C[C@H]1C | 1.1 | 3 |  |  |  |
| CCCN(CCC)C1CCC2=C(C1)CC(C)(C)CC2=O (racemic) |  |  | 204 | 23 |  |
| CCCN(CC)C1CCC2=C(CCCC2=O)C1 (racemic) |  |  |  | 8901 | 4840 |
| CCCN(CCc1cccs1)[C@H]1CCc2c(ccc(O)c2O)C1 (racemic) | 110 | 6 |  |  |  |
| CCCN(CCc1cccs1)C1CCC2=C(CCCC2=O)C1 (racemic) |  |  | 503 |  | 262 |
| C#CCN(C)C1CCC2=C(CCCC2=O)C1 (racemic) |  |  |  | 513 | 713 |
| CCCN(C)C1CCC2=C(CCCC2=O)C1 (racemic) |  |  |  | 5740 | 2928 |
| CCCN(CCCF)C1CCC2=C(CCCC2=O)C1 (racemic) |  |  | 7540 | 5194 |  |
| CCCN(CCC)[C@H]1CCC2=C(CCCC2=O)C1 (racemic) |  |  | 8787 | 5354 | 2312 |
| CCCN(CCc1cccs1)[C@H]1CCc2c(O)cccc2C1 (racemic) [ROTIGOTINE] | 500 | 15 |  |  |  |
